Data set [1] in a line: Antioxidative activity assessed as DPPH radical scavenging activity at 93.9 uM. Type of data set: physicochemical. A general note: Loss of DPPH colour is used to gauge radical scavenging.
Data set [2] in a line: Antioxidative activity assessed as ABTS cation radical scavenging activity at 108.3 uM. Type of data set: physicochemical.
The test system of another data set is Escherichia coli. As to the kind of experiment: Antimicrobial activity against Escherichia coli 1.044 assessed as inhibition of microbial growth incubated at 37 degC for 24 hrs. The format is functional. As to conditions: Escherichia coli, 1.044, 24 h. In short, it runs like this: (§1)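 MIC by tube broth dilution in MHB. Samples were dissolved in DMSO, with final DMSO no more than 5% (v/v). Final dilutions ran from 50 to 0.19 μg/mL, with final bacteria at 1 × 10^8 CFU/mL. Tubes were incubated at 37 °C for 24 h. MIC was taken as the lowest concentration inhibiting visible growth.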

For a further data set, the system named is Bacillus subtilis. As to the kind of experiment: Antimicrobial activity against Bacillus subtilis 1.079 assessed as inhibition of microbial growth incubated at 37 degC for 24 hrs. Type of data set: functional. As to conditions: Bacillus subtilis, 1.079, 24 h. In short, it runs like this:
as §1

The nature of data set [3]: Antioxidative activity assessed as superoxide anion radical scavenging activity at 90.9 uM. Type of data set: physicochemical.
For data set [4], the system named is Fusarium oxysporum f. sp. vasinfectum. In words: Antimicrobial activity against Fusarium vasinfectum assessed as inhibition of microbial growth up to 100 ug/mL incubated at 31 degC for 72 hrs. The format is functional, organism-based. The gist of the method: (§2)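 Oxford cup diffusion on agar plates of potato extract 20% (w/v, boiled 20 min), dextrose 20.0 g/L and agar 17 g/L, inoculated with the test fungus. Plates were incubated at 31 °C for 72 h.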

Data set [5] concerns Saccharomyces cerevisiae. In words: Antimicrobial activity against Saccharomyces cerevisiae assessed as inhibition of microbial growth up to 100 ug/mL incubated at 31 degC for 72 hrs. The format is functional, organism-based. In short, it runs like this:
as §2

Data set [6] relates to Fusarium graminearum. As to the kind of experiment: Antimicrobial activity against Fusarium graminearum assessed as inhibition of microbial growth up to 100 ug/mL incubated at 31 degC for 72 hrs. Type of data set: functional, organism-based. In short, it runs like this:
(§3)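 Oxford cup diffusion assay on agar plates of potato extract 20% (w/v, boiled 20 min), dextrose 20.0 g/L and agar 17 g/L, seeded with the fungal strain. Plates incubated at 31 °C for 72 h.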

Data set [7] is described as follows: Antioxidative activity assessed as ABTS cation radical scavenging activity. The format is physicochemical.
Data set [8] in a line: Antioxidative activity assessed as DPPH radical scavenging activity. Type of data set: physicochemical.
The subject of data set [9] is Candida albicans. In words: Antimicrobial activity against Candida albicans assessed as inhibition of microbial growth up to 100 ug/mL incubated at 31 degC for 72 hrs. The format is functional, organism-based. The gist of the method: as §2
Data set [10] is described as follows: Antioxidative activity assessed as superoxide anion radical scavenging activity at 61.3 uM. Type of data set: physicochemical.
Data set [11] relates to Aspergillus niger. As to the kind of experiment: Antimicrobial activity against Aspergillus niger assessed as inhibition of microbial growth incubated up to 100 ug/mL at 31 degC for 72 hrs. The format is functional, organism-based. The gist of the method: as §2
Data set [12] deals with Saccharomyces cerevisiae. As to the kind of experiment: Antimicrobial activity against Saccharomyces cerevisiae assessed as inhibition of microbial growth up to 200 ug/mL incubated at 31 degC for 72 hrs. Type of data set: functional, organism-based. In short, it runs like this:
as §3

For data set [13], the system named is Fusarium graminearum. As to the kind of experiment: Antimicrobial activity against Fusarium graminearum assessed as inhibition of microbial growth up to 200 ug/mL incubated at 31 degC for 72 hrs. The format is functional, organism-based. In short, it runs like this: as §3
The test system of data set [14] is Aspergillus niger. As to the kind of experiment: Antimicrobial activity against Aspergillus niger assessed as inhibition of microbial growth incubated up to 200 ug/mL at 31 degC for 72 hrs. Type of data set: functional, organism-based. In short, it runs like this:
as §3

Data set [15] relates to Fusarium oxysporum f. sp. vasinfectum. In words: Antimicrobial activity against Fusarium vasinfectum assessed as inhibition of microbial growth up to 200 ug/mL incubated at 31 degC for 72 hrs. The format is functional, organism-based. The gist of the method:
as §3

The subject of data set [16] is Candida albicans. As to the kind of experiment: Antimicrobial activity against Candida albicans assessed as inhibition of microbial growth up to 200 ug/mL incubated at 31 degC for 72 hrs. The format is functional, organism-based. The gist of the method: as §3
A short description of data set [17]: Antioxidative activity assessed as ABTS cation radical scavenging activity at 103.7 uM. The format is physicochemical.
A short description of data set [18]: Antioxidative activity assessed as superoxide anion radical scavenging activity at 88.3 uM. Type of data set: physicochemical.
The nature of data set [19]: Antioxidative activity assessed as DPPH radical scavenging activity at 89.9 uM. Type of data set: physicochemical.
Data set [20] is described as follows: Antioxidative activity assessed as superoxide anion radical scavenging activity. Type of data set: physicochemical.

Calls of active or inactive are those of the source.

Turning to `CN1C(=O)C2=CC3(n4cc(C[C@@]56SSSS[C@@](CO)(C(=O)N5C)N(C)C6=O)c5ccccc54)c4ccccc4N[C@@H]3N2C(=O)C1CO` (some centres undefined), the “inhibition (INH)” value is < 10% in data set [1], < 20% in [2] and 14.8% in data set [3]. The MIC with Escherichia coli is > 50 µg/mL; with Bacillus subtilis it was 25 µg/mL.

Consider `CC(C)=CCc1ccc2[nH]cc(C3=C(O)C(=O)C(O)(c4c[nH]c5ccc(CC=C(C)C)cc45)C(=O)C3=O)c2c1` (centres undefined), for which the “growth inhibition (GI)” value (in data set [4]; in the data set on Saccharomyces cerevisiae [5]; in the data set on Fusarium graminearum [6]; in the data set on Candida albicans [9]; with Aspergillus niger [11]) was “inactive” throughout. The IC50 in [7] came to 45.2 µM; in data set [8], 144 µM. Besides, the MIC with Escherichia coli was > 50 µg/mL; in the data set with Bacillus subtilis it was 50 µg/mL. Also, in data set [10], the “inhibition (INH)” value is 30.4%.

Regarding `O=C1O[C@H]([C@@H](O)CO)C(O)=C1O` [ASCORBIC ACID], the IC50 in data set [7] turned out to be 0.01 µM; in data set [8] it was 0.02 µM.

On to `CN1C(=O)[C@]2(Cc3cn([C@]45C[C@@]67SS[C@@](CO)(C(=O)N6[C@H]4Nc4ccccc45)N(C)C7=O)c4ccccc34)SS[C@@]1(CO)C(=O)N2C` [CHETOMIN], for which the “growth inhibition (GI)” value (in the data set with Saccharomyces cerevisiae [12]; with Fusarium graminearum [13]; with Aspergillus niger [14]; in data set [15]; in the data set with Candida albicans [16]) was “inactive” in each case. Besides, the “inhibition (INH)” value in [1] was < 10%; in data set [2], < 20%; in data set [3] it was 18.1%. Also, the figures for the MIC in the data set on Escherichia coli and with Bacillus subtilis were > 50 µg/mL and 0.78 µg/mL, respectively.

As for `CN1C(=O)[C@]2(Cc3cn([C@]45C[C@@]67SSS[C@@](CO)(C(=O)N6[C@H]4Nc4ccccc45)N(C)C7=O)c4ccccc34)SS[C@@]1(CO)C(=O)N2C` [CHETOSEMINUDIN A], the “inhibition (INH)” value in data set [17] was < 20%; in data set [18], 51.5%; in [19], < 10%. Further, the MIC in the data set with Escherichia coli is > 50 µg/mL; with Bacillus subtilis, 0.78 µg/mL.

In the case of `O=c1cc(-c2ccc(O)c(O)c2)oc2cc(O)cc(O)c12` [LUTEOLIN], the IC50 in data set [20] turned out to be 22.3 µM.

`COc1cccc(OC)c1C(=O)N[C@@H]1C(=O)N2[C@@H]1SC(C)(C)[C@@H]2C(=O)O` [METHICILLIN]: the minimal inhibitory concentration (MIC) in the data set with Bacillus subtilis amounted to 0.78 µg/mL.

By MIC is commonly meant the smallest concentration in the dilution series that meets the test's criterion for growth inhibition. In general, IC50 refers to the midpoint of a concentration-inhibition curve.

The values are drawn from ChEMBL document CHEMBL3588830, “Indole Alkaloids from Chaetomium globosum” (J Nat Prod, 2015).
